An excerpt weighted towards active compounds, which were near 4.9% of everything screened.
STAT1 activator: increases IFN-gamma driven STAT1 reporter signal | 200,000 tested, 2.6% active | activation (% of control), % at 5.5 µM | NIH 3T3 STAT1-luciferase reporter, luminescence; 100% = IFN-gamma alone, no compound;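 active = activation above the screen-wide mean activation plus 3 SD, cut at about 130% in these data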
STAT3 activator: activators of IL-6 induced STAT3 signaling; U3A cells, IL-6 STAT3-luciferase reporter, luminescence; 100% = signal with IL-6 EC80 alone; activation (% of control), % at 5.6 µM; 190,000 tested, 0.91% active;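 active = activation above the screen-wide mean of compound activation plus 3 SD, cut at about 130% in these data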
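Material: STAT3-luciferase reporter U3A cells. Controls: IL-6-treated wells, 100% activation. Read-out: % activation versus median of IL-6-stimulated wells. Probe or stimulus: IL-6 stimulus at 33 ng/mL final. Timing: compound 1 h, then IL-6 6 h at 37 °C. Signal: reporter luminescence signal.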
FLuc inh counter: inhibits firefly luciferase, flagging false hits in luciferase inhibition screens. P08659. ATPLite firefly luciferase biochemical luminescence, 10 min. inhibition, % at 10 µM. 200,000 tested, 1.5% active;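 active = inhibition above about 50% when tested at 10 µM, limit read from the data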
Target sequence (P08659 whole entry, looked up): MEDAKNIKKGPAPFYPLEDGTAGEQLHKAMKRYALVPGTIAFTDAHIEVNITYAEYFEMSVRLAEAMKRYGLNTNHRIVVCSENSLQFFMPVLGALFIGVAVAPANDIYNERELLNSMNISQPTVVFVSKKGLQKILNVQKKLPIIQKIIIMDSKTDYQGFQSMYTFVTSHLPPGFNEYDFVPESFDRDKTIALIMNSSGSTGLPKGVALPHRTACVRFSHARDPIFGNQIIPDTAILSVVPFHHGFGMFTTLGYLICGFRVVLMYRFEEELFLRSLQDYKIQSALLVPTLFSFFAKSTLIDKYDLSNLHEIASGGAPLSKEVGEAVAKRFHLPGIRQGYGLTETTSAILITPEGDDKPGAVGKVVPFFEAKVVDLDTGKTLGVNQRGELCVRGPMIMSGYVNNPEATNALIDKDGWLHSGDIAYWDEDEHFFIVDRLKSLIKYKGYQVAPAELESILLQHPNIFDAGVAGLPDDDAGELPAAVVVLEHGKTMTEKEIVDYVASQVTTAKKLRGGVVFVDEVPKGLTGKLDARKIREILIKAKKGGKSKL
FLuc act counter: firefly luciferase counter-screen for stimulation assays. P08659. ATPlite luciferase biochemical, luminescence, 10 min; 0 = ATP-free wells, 1 = DMSO control. 200,000 tested, under 10 active. activation factor at 10 µM;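 active = luciferase activation factor, scaled between plate controls, of at least 2 with compound at 10 µM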
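assay system = Luciferase/luciferin detection reagent, cell-free biochemical luciferase assay | also added = ATP substrate | times = 10 min post-reagent at room temperature | measured by = luminescence from luciferase reaction | measure = luciferase activation, seen as luminescence increase over controls | benchmarks = low control with PBS replacing ATP, high control enzyme plus ATP without compound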
STAT3 blocker: reduces IL-6 driven STAT3 reporter signal; inhibition, % at 5.5 µM; AID 862; 190,000 tested, 0.89% active; U3A cells, IL-6 STAT3-luciferase reporter, luminescence; host cell line lacks STAT1;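 active = inhibition above the mean inhibition across all screened compounds plus 3 SD, cut at about 44% in these data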
STAT1 blocker: reduces IFN-gamma driven STAT1 reporter signal; NIH 3T3 STAT1-luciferase reporter, luminescence; inhibition, % at 5.5 µM; 200,000 tested, 0.35% active; AID 920;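 active = inhibition above a set limit, the mean inhibition across all tested compounds plus 3 SD, cut at about 34% in these data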
STAT1 act conf: confirmation of STAT1 signaling activators; shares compounds with STAT1 activator; NIH 3T3 STAT1-luciferase reporter, IFN-gamma potentiation, luminescence; 100% = IFN-gamma EC80 alone, no compound; activation (% of control), % at 5.7 µM; 1,200 tested, 97% active; AID 1262;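 active = activation above a set limit carried over from the earlier primary STAT1 screen, cut at about 140% in these data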
NFkB act: activates NF-kappaB, counter-screen to STAT1 activators | AID 1306 | shares compounds with STAT1 activator | 1,200 tested, 43% active | activation (% of control), % at 5.7 µM | HEK293T NF-kB luciferase reporter, TNF-alpha stimulated, luminescence; 100% = TNF-alpha with vehicle only;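 active = activation above the mean of solvent-only control wells plus 3 SD, set per campaign, cut at about 130% in these data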;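 also: TNF-alpha given at a submaximal dose yielding about 80% of full reporter signal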
STAT3 act 2: activates human STAT3, counter-screen to STAT1 activators; shares compounds with STAT1 activator; activation (% of control), % at 5.7 µM; AID 1316; 1,200 tested, 46% active; U3A cells STAT3-luciferase reporter, IL-6, luminescence; cells lack STAT1; 100 = IL-6 alone, no compound effect;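 active = activation above the solvent-only control well mean plus 3 SD, set per plate batch, cut at about 110% in these data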;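 also: higher means more STAT3 reporter activation so hits are non-selective activators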
A number is an active result; n = inactive; x = no result shown.

SMILES	STAT1 activator	STAT3 activator	FLuc inh counter	FLuc act counter	STAT3 blocker	STAT1 blocker	STAT1 act conf	NFkB act	STAT3 act 2
CCOc1ccccc1OCc1nn2c(COc3ccccc3)nnc2s1	n	n	n	n	n	n	x	x	x
Cc1c(C(=O)N2CCc3ccccc32)oc2c1C(=O)CC(C)(C)C2	157	n	n	n	n	n	180	134	113
COc1ccc2c(c1)CCc1c(C(=O)NCC(C)C)noc1-2	n	n	n	n	n	n	x	x	x
CC(C)(C)c1ccc(OCC(=O)NNC(=O)c2cccnc2)cc1	n	n	n	n	n	n	x	x	x
Cc1ccc(NC(=O)c2cc3c(s2)CCCC3)cc1	160	n	n	n	n	n	203	154	n
Cc1ccc(/C=C(\C#N)c2nc3ccccc3[nH]2)s1	162	n	n	n	n	n	222	137	n
N/C(=N\OC(=O)Cc1ccccc1[N+](=O)[O-])c1ccncc1	n	n	n	n	n	n	x	x	x
Cc1nc2cc(NC(=O)Nc3ccc(Br)cc3)ccc2o1	162	n	n	n	n	n	209	135	n
COc1ccc2c(c1)CCc1c(C(=O)NCc3cccnc3)noc1-2	n	n	n	n	n	n	x	x	x
Cc1ccc(-c2cc[n+](Cc3ccccc3)cc2)cc1	n	n	n	n	n	n	x	x	x
Cc1cc(C)c(S(C)(=O)=O)c(N(C)N)n1	n	n	n	n	n	n	x	x	x
CN(C)S(=O)(=O)c1cccc(NC(=S)NCCCn2ccnc2)c1	n	n	n	n	n	n	x	x	x
O=C(Nc1cccc(-c2cn3ccccc3n2)c1)c1ccccc1	n	n	n	n	n	n	x	x	x
O=C(Nc1cccc(Cl)c1)c1ccc2c(=O)n3c(nc2c1)CCCCC3	162	n	n	n	n	n	180	n	n
CC(=C/C(=O)O)/C(=C/c1ccccc1)C(=O)O	n	n	n	n	n	n	x	x	x
CC(C)(C)[C@@H]1C=C(C(=O)N2CCN(Cc3ccc4c(c3)OCO4)CC2)O[C@H](OCc2ccc(CO)cc2)C1	n	x	n	n	x	n	x	x	x
Cc1nonc1C1CCCN1C(=O)c1cc(COc2ccc(F)cc2F)on1 (stereo not given)	168	n	n	n	n	n	183	137	n
O=C(Nc1ccc(OC(F)(F)F)cc1)c1ccc2nccnc2c1	n	n	n	n	n	n	x	x	x
CC(C)=C(NC(=O)c1ccccc1)C(=O)NCc1ccccc1	n	n	n	n	n	n	x	x	x
Cc1ccc(S(=O)(=O)NCCC(=O)NCc2ccco2)cc1	n	n	n	n	n	n	x	x	x
Cc1cccc(-c2cc(N)n(-c3ccccc3)n2)c1	174	n	72	n	n	n	185	145	113
O=c1cc(-c2ccc(O)cc2)oc2ccccc12	154	n	n	n	n	n	154	n	125
CCCCOc1ncnc2c1[nH]c1ccc(OCC)cc12	n	n	n	n	n	n	x	x	x
COCCn1c(C)cc(C(=O)CSc2nc3ccccc3c(=O)n2Cc2ccco2)c1C	152	n	n	n	n	n	236	149	127
Cc1ccccc1C(=O)O/N=C1\CCS(=O)(=O)c2sccc21	220	n	n	n	n	n	225	146	111
N/C(=N\OC(=O)COc1ccc(Cl)cc1Cl)c1ccncc1	155	n	n	n	n	n	206	146	124
